Results reported in ChEMBL document CHEMBL4004830 (J Med Chem, 2017).

Species on record: Homo sapiens
Experiment: Selectivity ratio of Ki for CDK2/cyclin A (unknown origin) to Ki for CDK6/cyclin D3 (unknown origin)
How it was run: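 Apparent Ki for each CDK–cyclin complex (CDK4–cyclin D1, CDK6–cyclin D3, CDK2–cyclin A) calculated from the half-maximal inhibition (IC50) and that kinase's Km(ATP). The selectivity ratio is the CDK2 Ki divided by the CDK4 or CDK6 Ki.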

SMILES: Cc1nc(NC2CCCC2)sc1-c1ccnc(Nc2ccc(N3CCOCC3)cn2)n1
- Ratio Ki: 156
